# Source: ChEMBL document CHEMBL1287658, “Reinvestigation of structure-activity relationship of methoxylated chalcones as antimalarials: synthesis and evaluation of 2,4,5-trimethoxy substituted patterns as lead candidates derived from abundantly available natural β-asarone” (Eur J Med Chem, 2010)
# Active and inactive are the calls of the source. The rule behind the calls is not given here.
# Experiments:
# Plasmodium falciparum [1] = test: Inhibition of Plasmodium falciparum-mediated human hemoglobin degradation at 100 uM; type: functional, organism-based
# Plasmodium falciparum [2] = test: Antimalarial activity against chloroquine-sensitive Plasmodium falciparum 3D7 infected in human O+ erythrocytes after 72 hrs by SYBR Green-1 fluorescence based assay; type: functional, organism-based; details: 3D7, 72 h
# Method in brief: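 P. falciparum 3D7 kept in O+ human erythrocytes, 4% hematocrit, RPMI 1640 with Albumax, hypoxanthine and gentamicin, 37 °C under 5% O2/5% CO2/90% N2. Sorbitol-synchronized rings were plated at 2% hematocrit, 1% parasitemia with drug 0–10^-4 M (0.4% DMSO final), triplicate wells, 72 h. SYBR Green I read at ex 497/em 520 nm. IC50 by visual matching of 50% growth inhibition.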
# [3] = Selectivity index, ratio of TC50 for mice (Mus musculus) L929 cells to IC50 for Plasmodium falciparum 3D7; type: toxicity, cell-based
# Method in brief: (§1)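 Selectivity index was TC50 (24 h MTT in HeLa or L929) divided by IC50 against 3D7 (72 h SYBR Green I growth assay).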
# [4] = Selectivity index, ratio of TC50 for human HeLa cells to IC50 for Plasmodium falciparum 3D7; type: toxicity, cell-based; method in brief: as §1
# Plasmodium falciparum [5] = test: Resistance index, ratio of IC50 for Plasmodium falciparum Dd2 to IC50 for Plasmodium falciparum 3D7; type: functional
# Method in brief: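 Ratio of IC50 against Dd2 to IC50 against 3D7. Both IC50s come from the same 72 h SYBR Green I assay: sorbitol-synchronised rings, 2% hematocrit, 1% parasitemia, 0 to 10^-4 M in triplicate, 0.4% final DMSO. Each IC50 taken by visual matching of 50% growth inhibition.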
# Plasmodium falciparum [6] = test: Antimalarial activity against chloroquine-resistant Plasmodium falciparum Dd2 infected in human O+ erythrocytes after 72 hrs by SYBR Green-1 fluorescence based assay; type: functional, organism-based; details: Dd2, 72 h
# Method in brief: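 Ring-stage culture (5% sorbitol synchronised) plated at 2% hematocrit, 1% parasitemia in RPMI 1640 with 0.5% Albumax, hypoxanthine, gentamicin; 37 °C, 5% O2/5% CO2/90% N2. Compounds from DMSO stock, final 0.4% DMSO, 0 to 10^-4 M, triplicate wells. 72 h, then SYBR Green I fluorescence (ex 497/em 520 nm). IC50 by visual matching of 50% growth inhibition.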
# L929 = test: Cytotoxicity against mouse L929 cells assessed as cell viability after 24 hrs by MTT assay; type: cell-based; details: l929, 24 h
# Method in brief: (§2)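 HeLa and L929 cells were grown in RPMI with 10% FBS, seeded at 10⁴ cells/well overnight, then exposed to drug for 24 h at 37 °C, 5% CO2. DMSO at 10% final was the positive control. MTT was added for 4 h, then formazan was dissolved in DMSO and read at 570 nm. TC50 was taken from dose-response curves.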
# HeLa = test: Cytotoxicity against human HeLa cells assessed as cell viability after 24 hrs by MTT assay; type: cell-based; method in brief: as §2
IC50 (Plasmodium falciparum [2]) [µM],Structure (SMILES),inhibition (Plasmodium falciparum [1]),further results
50,COc1cc(OC)c(OC)cc1CCC(O)c1ccc(Cl)cc1 (centres undefined),inactive,–
18,COc1cc(OC)c(OC)cc1/C=C/C(=O)/C=C/c1ccc(Br)cc1,inactive,–
64,COc1cc(OC)c(OC)cc1CCC(=O)c1ccc(Cl)cc1,inactive,–
17.5,C=CCn1cc(/C(=C\C(=O)c2ccc(Br)cc2)c2cc(OC)c(OC)cc2OC)c2ccccc21,inactive,–
8.6,COc1cc(OC)c(C(CC(=O)c2ccc(Cl)cc2)c2c[nH]c3ccccc23)cc1OC (centres undefined),inactive,–
12.2,COc1cc(OC)c(OC)cc1/C=C/C=C/C(=O)c1ccc(Br)cc1,inactive,–
50,O=C(/C=C/c1ccc(Cl)cc1)c1ccc(Br)cc1,inactive,–
> 200,COc1ccc(C(=O)/C=C/c2ccc(Cl)c(Cl)c2)cc1,inactive,–
7.8,COc1cc(OC)c(OC)cc1/C=C/C(=O)c1ccc(OC)c(OC)c1OC,inactive,–
47,COc1cc(OC)c(OC)cc1/C=C/C(=O)c1ccc(-c2ccc(Br)cc2)cc1,inactive,–
97.9,O=C(/C=C/c1ccc(Cl)cc1)c1ccc2c(c1)OCO2,inactive,–
78,O=C(/C=C/c1ccc(Cl)cc1)c1ccc([N+](=O)[O-])cc1,inactive,–
65,"O=C(/C=C/c1ccc(Cl)cc1)c1ccc(Cl)cc1 [4',4-DICHLOROCHALCONE]",inactive,–
88,COc1ccc(C(=O)/C=C/c2ccc(Cl)cc2)cc1,inactive,–
75,C=CCOc1ccc(C(=O)/C=C/c2ccc(Cl)cc2)cc1,inactive,–
28.8,COc1ccc(/C=C/C(=O)c2ccc(Cl)cc2)cc1,inactive,–
8.4,C=CCn1cc(C(CC(=O)c2ccc(Cl)cc2)c2cc(OC)c(OC)cc2OC)c2ccccc21 (centres undefined),inactive,–
8,COc1cc(OC)c(/C=C/C(=O)c2ccc(Cl)cc2)c(OC)c1,inactive,–
11.5,COc1ccc(C(=O)/C=C/c2cc(OC)c(OC)cc2OC)cc1,inactive,–
> 100,COc1cc(OC)c(OC)cc1/C=C/C(=O)c1ccc(C#N)cc1,inactive,–
30,O=C(/C=C/c1ccc(Cl)cc1)c1ccc(O)cc1,inactive,–
> 20,COc1cc(OC)c(OC)cc1/C=C/C(=O)c1ccc(Cl)c(Cl)c1,inactive,–
> 200,O=C(/C=C/c1ccco1)c1ccc([N+](=O)[O-])cc1,inactive,–
–,CCN(CC)CCCC(C)Nc1ccnc2cc(Cl)ccc12 (centres undefined),inactive,–
> 200,COc1cc(OC)c(OC)cc1/C=C/C(=O)c1ccc([N+](=O)[O-])cc1,inactive,–
170,O=C(/C=C/c1cccs1)c1ccc([N+](=O)[O-])cc1,inactive,–
48.5,COc1ccc(/C=C/C(C)=O)c(OC)c1,inactive,–

Structure (SMILES),IC50 (Plasmodium falciparum [2]) [µM],inhibition (Plasmodium falciparum [1]),further results
COc1ccc(/C=C/C(=O)c2ccc(Cl)cc2)c(OC)c1,6,inactive,selectivity ratio [3]: 14.6; selectivity ratio [4]: > 16.6; Ratio IC50 (Plasmodium falciparum [5]): 1.1; IC50 (Plasmodium falciparum [6]): 6.8 µM
COc1cc(/C=C/C(=O)c2ccc(Cl)cc2)cc(OC)c1OC,4.6,inactive,selectivity ratio [3]: 2.8; selectivity ratio [4]: 3; Ratio IC50 (Plasmodium falciparum [5]): 2.5; IC50 (Plasmodium falciparum [6]): 11.5 µM
COc1cc(OC)c(OC)cc1/C=C/C(=O)c1ccc(Cl)cc1,4,inactive,selectivity ratio [3]: 8.3; selectivity ratio [4]: 9; Ratio IC50 (Plasmodium falciparum [5]): 1.7; IC50 (Plasmodium falciparum [6]): 6.9 µM
COc1cc(OC)c(OC)cc1/C=C/C(=O)c1ccc(Br)cc1,1.8,inactive,Activity (L929): Non-toxic; Activity (HeLa): Non-toxic; selectivity ratio [3]: 55.6; selectivity ratio [4]: 31.7; Ratio IC50 (Plasmodium falciparum [5]): 2.8; IC50 (Plasmodium falciparum [6]): 5 µM
C=CC(C)(C)c1cc(/C=C/C(=O)c2ccc(O)cc2)c(OC)cc1O [LICOAGROCHACONE A],4.1,inactive,–
COc1cc(OC)c(OC)cc1/C=C/C(=O)c1ccc(I)cc1,2,inactive,Activity (L929): Non-toxic; Activity (HeLa): Non-toxic; selectivity ratio [3]: > 50; selectivity ratio [4]: 50; Ratio IC50 (Plasmodium falciparum [5]): 3.7; IC50 (Plasmodium falciparum [6]): 7.5 µM
